{"source": "ChEMBL document CHEMBL6182837", "about": "“Discovery and biological evaluation of nitrofuranyl-pyrazolopyrimidine hybrid conjugates as potent antimicrobial agents targeting Staphylococcus aureus and methicillin-resistant S. aureus” (RSC Med Chem, 2025)", "key": {"[1]": {"experiment": "Clearance in male Balb/c mouse at 1 mg/kg, iv by LC-MS/MS analysis", "type": "ADME, organism-based", "conditions": "in vivo", "method_in_brief": "(§1)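 Balb/c mice dosed 1 mg kg−1 intravenously or 30 mg kg−1 orally (2.5 mg kg−1 oral also given); plasma PK parameters derived.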"}, "[2]": {"test_system": "Staphylococcus aureus", "experiment": "Antibacterial activity against methicillin-resistant Staphylococcus aureus ATCC 15187 incubated for 24 hrs by Alamar blue staining based microdilution method", "type": "functional"}, "[3]": {"experiment": "Lipophilicity, logD of compound", "type": "physicochemical", "conditions": "octanol/water"}, "[4]": {"test_system": "Staphylococcus aureus", "experiment": "Bacteriostatic activity against Staphylococcus aureus ATCC 29213 assessed as reduction in bacterial count incubated for 2 to 24 hrs by time-kill assay", "type": "functional, organism-based", "conditions": "time 2-24 hrs"}, "[5]": {"test_system": "Staphylococcus aureus", "experiment": "Bactericidal activity against methicillin-resistant Staphylococcus aureus ATCC 15187 assessed as reduction in bacterial count at 2 times MIC measured after 8 to 10 hrs by time-kill assay", "type": "functional, organism-based", "conditions": "time 8-10 hrs"}, "[6]": {"test_system": "Staphylococcus aureus", "experiment": "Inhibition of biofilm formation of Staphylococcus aureus ATCC 29213 incubated for 27 hrs by absorbance based method", "type": "functional, organism-based"}, "[7]": {"test_system": "Staphylococcus aureus", "experiment": "Bactericidal activity against methicillin-resistant Staphylococcus aureus ATCC 15187 assessed as reduction in bacterial count at 4 times MIC measured for 2 hrs by time-kill assay", "type": "functional, organism-based"}, "[8]": {"test_system": "Staphylococcus aureus", "experiment": "Bactericidal activity against methicillin-resistant Staphylococcus aureus ATCC 15187 assessed as reduction in bacterial count incubated for 2 to 24 hrs by time-kill assay", "type": "functional, organism-based", "conditions": "time 2-24 hrs"}, "[9]": {"test_system": "Staphylococcus aureus", "experiment": "Bactericidal activity against Staphylococcus aureus ATCC 29213 assessed as reduction in bacterial count at 2 to 4 times MIC incubated for 2 hrs by time-kill assay"}, "[10]": {"test_system": "Staphylococcus aureus", "experiment": "Synergistic bactericidal activity against Staphylococcus aureus ATCC 29213 assessed as reduction in bacterial count at 0.02 ug/ml measured after 24 hrs in presence of vancomycin by time-kill assay", "type": "functional, organism-based", "conditions": "dose 0.02 µg/ml", "method_in_brief": "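Time-kill with compound combined with vancomycin at synergistic concentrations (from checkerboard FIC) against S. aureus; CFU followed up to 8 h and at 24 h.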"}, "[11]": {"experiment": "Terminal half life in male Balb/c mouse at 1 mg/kg, iv by LC-MS/MS analysis", "type": "ADME, organism-based", "conditions": "in vivo, read-out: beta t1/2 (converted)", "method_in_brief": "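Balb/c mice dosed intravenously at 1 mg kg−1; plasma pharmacokinetic profile analysed for half-life, C0, AUC0−t and clearance.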"}, "[12]": {"experiment": "Clearance in male Balb/c mouse at 30 mg/kg, po by LC-MS/MS analysis", "type": "ADME, organism-based", "conditions": "in vivo", "method_in_brief": "as §1"}, "[13]": {"experiment": "Cytotoxicity in human HepG2 cells incubated for 24 hrs by MTT assay", "type": "toxicity, cell-based", "method_in_brief": "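HepG2 cells, 1 × 10^4 per well in DMEM/10% FBS, 24 h attachment; compounds 200 to 0.19 μg ml−1 for 24 h at 37 °C, 5% CO2; MTT 2.5 mg ml−1 for 3 h, formazan in DMSO, OD 570 nm; doxorubicin 10 μM control.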"}, "[14]": {"test_system": "Staphylococcus aureus", "experiment": "Antibacterial activity against Ciprofloxacin-sensitive Staphylococcus aureus […] by Alamar blue staining based analysis", "type": "functional"}, "[15]": {"test_system": "Escherichia coli", "experiment": "Antibacterial activity against Escherichia coli ATCC 25922 incubated for 24 hrs by Alamar blue staining based microdilution method", "type": "functional"}, "[16]": {"experiment": "Tmax in male Balb/c mouse at 30 mg/kg, po by LC-MS/MS analysis", "type": "ADME, organism-based", "conditions": "in vivo", "method_in_brief": "as §1"}, "[17]": {"test_system": "Staphylococcus aureus", "experiment": "Antibacterial activity against Staphylococcus aureus ATCC 29213 incubated for 24 hrs by Alamar blue staining based microdilution method", "type": "functional"}, "[18]": {"experiment": "Terminal half life in male Balb/c mouse at 30 mg/kg, po by LC-MS/MS analysis", "type": "ADME, organism-based", "conditions": "in vivo, read-out: beta t1/2 (converted)", "method_in_brief": "as §1"}, "[19]": {"test_system": "Staphylococcus aureus", "experiment": "Induction of morphological disruption in Staphylococcus aureus ATCC 29213 incubated for 2 to 6 hrs by SEM analysis", "type": "functional, organism-based", "conditions": "time 2-6 hrs", "method_in_brief": "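S. aureus incubated 2 h and 6 h with compound at 1×, 2×, 4× MIC, imaged by scanning electron microscopy; untreated, vancomycin and daptomycin (1×, 2× MIC) controls.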"}, "[20]": {"experiment": "Lipophilicity, logP of compound", "type": "physicochemical", "conditions": "octanol/water"}, "[21]": {"test_system": "Staphylococcus aureus", "experiment": "Synergistic antibacterial activity against Staphylococcus aureus ATCC 29213 assessed as fractional inhibitory concentration index at 0.02 ug/ml incubated up to 24 hrs in presence of vancomycin by checkerboard analysis", "type": "functional", "conditions": "dose 0.02 µg/ml", "method_in_brief": "(§2)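 Checkerboard microdilution in cation-adjusted MHB, done per CLSI. The compound and partner antibiotic were dissolved in DMSO. The antibiotic was serially diluted across the plate and the compound was twofold serially diluted into the wells to make the combinations. Each well received 0.1 ml of inoculum, a 0.5 McFarland suspension (1.5 × 10^8 CFU ml−1) diluted 1:100 in MHB. Plates were incubated 24 h at 37 °C, then read with Alamar blue (0.04%). FIC index was calculated.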"}, "[22]": {"test_system": "Staphylococcus aureus", "experiment": "Induction of membrane permeabilization in methicillin-resistant Staphylococcus aureus ATCC 15187 at 1 to 8 times MIC measured after 80 mins by PI staining based analysis relative to control", "type": "functional", "conditions": "1.333 h", "method_in_brief": "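Propidium iodide uptake measured over time in bacteria exposed to 1×, 2×, 4× and 8× MIC, with vancomycin 4× and 8× MIC and a blank control; percentage membrane permeabilization read up to 80 min.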"}, "[23]": {"test_system": "Staphylococcus aureus", "experiment": "Synergistic antibacterial activity against methicillin-resistant Staphylococcus aureus ATCC 15187 assessed as fractional inhibitory concentration index at 0.075 ug/ml incubated up to 24 hrs in presence of rifampicin by checkerboard analysis", "type": "functional", "conditions": "dose 0.075 µg/ml", "method_in_brief": "as §2"}, "[24]": {"test_system": "Staphylococcus aureus", "experiment": "Induction of morphological disruption in methicillin-resistant Staphylococcus aureus ATCC 15187 incubated for 2 to 6 hrs by SEM analysis", "type": "functional, organism-based", "conditions": "time 2-6 hrs", "method_in_brief": "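Bacteria incubated for 2 h and 6 h at 1×, 2× and 4× MIC, with vancomycin and daptomycin at 1× and 2× MIC and untreated cells; cell morphology imaged by scanning electron microscopy.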"}, "[25]": {"experiment": "AUC (0 to infinity) in male Balb/c mouse at 30 mg/kg, po by LC-MS/MS analysis", "type": "ADME, organism-based", "conditions": "in vivo", "method_in_brief": "as §1"}, "[26]": {"test_system": "Staphylococcus aureus", "experiment": "Bactericidal activity against methicillin-resistant Staphylococcus aureus ATCC 15187 assessed as reduction in bacterial count at 1 to 4 times MIC by time-kill assay", "type": "functional, organism-based", "conditions": "time 2-24 hrs"}, "[27]": {"experiment": "Cytotoxicity against mouse RAW264.7 cells incubated for 48 to 72 hrs by absorbance based assay", "type": "toxicity, cell-based", "method_in_brief": "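MTT read-out: macrophage cells plated at 1 × 10^4 cells per well in DMEM with 10% FBS, 37 °C, 5% CO2; treatment 48 h and 72 h; 2.5 mg ml−1 MTT 3 h, formazan dissolved in DMSO, OD 570 nm; doxorubicin 10 μM control.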"}, "[28]": {"experiment": "Drug metabolism in mouse liver microsomes", "type": "ADME, Microsome", "conditions": "read-out: Drug metabolism"}, "[29]": {"test_system": "Staphylococcus aureus", "experiment": "Antibacterial activity against Staphylococcus aureus SA-K2192 overexpressing TetK by Alamar blue staining based analysis", "type": "functional"}, "[30]": {"test_system": "Staphylococcus aureus", "experiment": "Synergistic bactericidal activity against methicillin-resistant Staphylococcus aureus ATCC 15187 assessed as reduction in bacterial count at 0.075 ug/ml measured after 24 hrs in presence of rifampicin by time-kill assay", "type": "functional, organism-based", "conditions": "dose 0.075 µg/ml"}, "[31]": {"experiment": "Volume of distribution in male Balb/c mouse at 1 mg/kg, iv by LC-MS/MS analysis", "type": "ADME, organism-based", "conditions": "in vivo", "method_in_brief": "as §1"}, "[32]": {"test_system": "Staphylococcus aureus", "experiment": "Inhibition of biofilm formation of methicillin-resistant Staphylococcus aureus ATCC 15187 incubated for 27 hrs by absorbance based method", "type": "functional, organism-based"}}, "note": "Activity calls are given as the source filed them. The calls are words filed in the database; no cut-off is given here."}
{"smiles": "CCCc1nn(C)c2c(Nc3ccc(O)cc3)nc(-c3ccc([N+](=O)[O-])o3)nc12", "values": [{"measurement": "clearance", "setting": "[1]", "result": 176, "unit": "mL/min/kg"}, {"measurement": "MIC", "setting": "[2]", "result": 0.15, "unit": "µg/mL"}, {"measurement": "logD", "setting": "[3]", "result": 2.92}, {"measurement": "Activity", "setting": "[4]", "result": "Dose-dependent-effect"}, {"measurement": "Activity", "setting": "[5]", "result": "Not active; Initial Killing Was Observed, But Exhibited Some Re-Growth After 8 To 10 Hrs"}, {"measurement": "inhibition", "setting": "[6]", "result": "Dose-dependent-effect"}, {"measurement": "Activity", "setting": "[7]", "result": "Active"}, {"measurement": "Activity", "setting": "[8]", "result": "Dose-dependent-effect"}, {"measurement": "Activity", "setting": "[9]", "result": "Active"}, {"measurement": "Activity", "setting": "[10]", "result": "inactive"}, {"measurement": "half-life", "setting": "[11]", "result": 30, "unit": "min"}, {"measurement": "CL/F", "setting": "[12]", "result": 159, "unit": "mL/min/kg"}, {"measurement": "IC50 at 24 h", "setting": "[13]", "result": "> 50", "unit": "µg/mL"}, {"measurement": "MIC", "setting": "[14]", "result": 0.3, "unit": "µg/mL"}, {"measurement": "MIC", "setting": "[15]", "result": "inactive"}, {"measurement": "Tmax", "setting": "[16]", "result": 30, "unit": "min"}, {"measurement": "MIC", "setting": "[17]", "result": 0.64, "unit": "µg/mL"}, {"measurement": "half-life", "setting": "[18]", "result": 21, "unit": "min"}, {"measurement": "Activity", "setting": "[19]", "result": "Active"}, {"measurement": "logP", "setting": "[20]", "result": 2.92}, {"measurement": "fractional inhibitory concentration index (FICI)", "setting": "[21]", "result": 0.5}, {"measurement": "Activity", "setting": "[22]", "result": 45, "unit": "%"}, {"measurement": "fractional inhibitory concentration index (FICI)", "setting": "[23]", "result": 0.5}, {"measurement": "Activity", "setting": "[24]", "result": "Active"}, {"measurement": "AUC(0-inf)", "setting": "[25]", "result": 3150, "unit": "ng·h/mL"}, {"measurement": "Activity", "setting": "[26]", "result": "Time-dependent-effect"}, {"measurement": "IC50", "setting": "[27]", "result": "> 100", "unit": "µg/mL"}, {"measurement": "metabolised", "setting": "[28]", "result": 71, "unit": "%"}, {"measurement": "MIC", "setting": "[29]", "result": 0.3, "unit": "µg/mL"}, {"measurement": "Activity", "setting": "[30]", "result": "Moderate_effect"}, {"measurement": "Vd", "setting": "[31]", "result": 1.69, "unit": "L/kg"}, {"measurement": "inhibition", "setting": "[32]", "result": "Dose-dependent-effect"}]}
